The record followed here is ChEMBL document CHEMBL1145326, “Antimycobacterial agents. Novel diarylpyrrole derivatives of BM212 endowed with high activity toward Mycobacterium tuberculosis and low cytotoxicity” (2006).

Broadly, the MIC is the lowest concentration found to suppress growth. High values mean a need for much substance, low ones inhibition by little substance.

SMILES strings stand for the structures. ≈ marks a conversion by molar mass, not a printed value.

The subject of one experiment is Mycobacterium avium. The experiment can be described thus: Antibacterial activity against Mycobacterium avium. In kind it is functional. Summed up: (§1)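 MIC by serial 2-fold tube dilution. Compound DMSO stocks were filter-sterilised (0.2 µm) and diluted in water. Tubes were inoculated with 10⁵–10⁶ CFU/mL of each mycobacterium and incubated at 37 °C for 3–21 days. Each run included a drug-free control tube. Values are in µg/mL.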

Experiment [1] concerns Mycolicibacterium smegmatis. The experiment can be described thus: Antibacterial activity against Mycobacterium smegmatis. It is filed as functional. Summed up:
as §1

In experiment [2] the test system is Mycobacterium tuberculosis. The experiment can be described thus: Antibacterial activity against Mycobacterium tuberculosis 103471. In kind it is functional. Summed up: as §1
The next experiment deals with Mycobacterium marinum. In words: Antibacterial activity against Mycobacterium marinum. It is filed as functional. Summed up:
as §1

Experiment [3] relates to Vero. In words: Protection index, cytotoxicity against Vero cell line/antibacterial activity against Mycobacterium tuberculosis 103471. In kind it is functional. Summed up: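 Protection index is the ratio of Vero-cell MNTD₅₀ (cell counts after 5-day exposure) to the MIC against M. tuberculosis CIP 103471. The MIC came from 2-fold tube dilution, inoculum 10⁵–10⁶ CFU/mL, 37 °C.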

Experiment [4] has as its system Vero. In words: Cytotoxicity against Vero cell line. In kind it is functional, Chlorocebus sabaeus. Summed up:
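Vero cells were cultured for 24 h, then the medium was replaced with medium holding decreasing compound concentrations. After 5 days the cells were trypsinised and counted in a Neubauer chamber, in triplicate. MNTD₅₀ (µg/mL) is the concentration that decreased cell multiplication by less than 50% of control.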

Consider `Cc1c(CN2CCN(C)CC2)cc(-c2ccc(F)cc2F)n1-c1ccc(F)cc1`, for which the MIC against Mycobacterium avium is 16 µg/mL (≈ 40.1 µM); in experiment [1] it was more than 16 µg/mL; in experiment [2], 4 µg/mL (≈ 10 µM); against Mycobacterium marinum, more than 16 µg/mL. Moreover, the PI in the experiment on Vero [3] was found to be 2. The “Maximal non-toxic dose 50” value with Vero [4] came to 8 µg/mL.
Turning to `Cc1ccccc1-n1c(-c2ccc(F)cc2)cc(CN2CCSCC2)c1C`, the MIC in the experiment on Mycobacterium avium was 16 µg/mL (≈ 42 µM); in experiment [1] it was more than 16 µg/mL; in experiment [2], 8 µg/mL (≈ 21 µM); against Mycobacterium marinum it was more than 16 µg/mL. This molecule gave a PI with Vero [3] of 2. Further, the “Maximal non-toxic dose 50” value in the experiment with Vero [4] was 16 µg/mL.
For the molecule `NNC(=O)c1ccncc1` [ISONIAZID], the MIC against Mycobacterium avium was 32 µg/mL (≈ 233 µM); in experiment [1], 64 µg/mL (≈ 467 µM); in experiment [2], 0.25 µg/mL (≈ 1.82 µM); in the experiment with Mycobacterium marinum, 16 µg/mL (≈ 117 µM). This molecule also yielded a PI with Vero [3] of 128. Further, the “Maximal non-toxic dose 50” value with Vero [4] was 32 µg/mL.
As for `Cc1ccc(-n2c(-c3ccc(F)cc3)cc(CN3CCSCC3)c2C)cc1`, the MIC against Mycobacterium avium was found to be 8 µg/mL (≈ 21 µM); in experiment [1] it was 16 µg/mL (≈ 42 µM); in experiment [2], 1 µg/mL (≈ 2.63 µM); in the experiment on Mycobacterium marinum, 8 µg/mL (≈ 21 µM). The PI with Vero [3] is on record as 32. The “Maximal non-toxic dose 50” value in the experiment with Vero [4] amounted to 32 µg/mL.
`Cc1ccccc1-n1c(-c2ccc(F)cc2)cc(CN2CCN(C)CC2)c1C`: the MIC (in the experiment with Mycobacterium avium; in experiment [1]; in experiment [2]; in the experiment with Mycobacterium marinum) was more than 16 µg/mL in each case. Besides, the “Maximal non-toxic dose 50” value in the experiment with Vero [4] came out at 2 µg/mL.
Consider `Cc1ccccc1-c1cc(CN2CCN(C)CC2)c(C)n1-c1ccc(F)cc1`, for which the MIC (against Mycobacterium avium; in experiment [1]; in experiment [2]; with Mycobacterium marinum) was more than 16 µg/mL throughout. Also, in the experiment on Vero [4], the “Maximal non-toxic dose 50” value worked out at 2 µg/mL.
For `Cc1ccc(-n2c(-c3ccc(F)cc3)cc(CN3CCN(C)CC3)c2C)cc1`, the MIC is 16 µg/mL (≈ 42.4 µM) in the experiment with Mycobacterium avium, more than 16 µg/mL in experiment [1], 16 µg/mL (≈ 42.4 µM) in experiment [2] and 8 µg/mL (≈ 21.2 µM) against Mycobacterium marinum. The molecule further came in with a PI in the experiment on Vero [3] of 0.5. Further, the “Maximal non-toxic dose 50” value with Vero [4] was 8 µg/mL.
For `Cc1ccc(-c2cc(CN3CCN(C)CC3)c(C)n2-c2ccc(F)cc2)cc1`, the MIC with Mycobacterium avium was 4 µg/mL (≈ 10.6 µM); in experiment [1], 8 µg/mL (≈ 21.2 µM); in experiment [2], 4 µg/mL (≈ 10.6 µM); against Mycobacterium marinum it was more than 16 µg/mL. In the experiment on Vero [3], this molecule registered a PI of 2. In addition, in the experiment with Vero [4], the “Maximal non-toxic dose 50” value was 8 µg/mL.
`Cc1c(CN2CCN(C)CC2)cc(-c2ccc(Cl)cc2)n1-c1ccc(Cl)cc1`: the MIC in the experiment on Mycobacterium avium was 0.4 µg/mL (≈ 0.965 µM); in experiment [1], 25 µg/mL (≈ 60.3 µM); in experiment [2], 0.7 µg/mL (≈ 1.69 µM); against Mycobacterium marinum, 100 µg/mL (≈ 241 µM). In addition, the PI in the experiment on Vero [3] is 5.6. In addition, the “Maximal non-toxic dose 50” value with Vero [4] was found to be 4 µg/mL.
Take `Cc1c(CN2CCN(C)CC2)cc(-c2ccccc2F)n1-c1ccc(F)cc1`: the MIC (with Mycobacterium avium; in experiment [1]; in experiment [2]; with Mycobacterium marinum) was more than 16 µg/mL in each case. Moreover, the “Maximal non-toxic dose 50” value in the experiment with Vero [4] amounted to 4 µg/mL.
For `Cc1c(CN2CCSCC2)cc(-c2ccccc2Cl)n1-c1ccc(F)cc1`, the MIC against Mycobacterium avium was 16 µg/mL (≈ 39.9 µM); in experiment [1], more than 16 µg/mL; in experiment [2] it was 4 µg/mL (≈ 9.98 µM); against Mycobacterium marinum, more than 16 µg/mL. In addition, the PI in the experiment with Vero [3] is recorded as 1. Also, in the experiment on Vero [4], the “Maximal non-toxic dose 50” value was determined as 4 µg/mL.
Take `Cc1cccc(-n2c(-c3ccc(F)cc3)cc(CN3CCN(C)CC3)c2C)c1`: the MIC in the experiment with Mycobacterium avium was more than 16 µg/mL; in experiment [1], more than 16 µg/mL; in experiment [2] it was 16 µg/mL (≈ 42.4 µM); with Mycobacterium marinum it was more than 16 µg/mL. Further, the PI with Vero [3] is listed as 1. The “Maximal non-toxic dose 50” value in the experiment with Vero [4] was found to be 16 µg/mL.
Consider `Cc1cccc(-c2cc(CN3CCSCC3)c(C)n2-c2ccc(F)cc2)c1`, for which the MIC against Mycobacterium avium was 8 µg/mL (≈ 21 µM); in experiment [1] it was more than 16 µg/mL; in experiment [2], 2 µg/mL (≈ 5.26 µM); against Mycobacterium marinum, more than 16 µg/mL. For the same molecule, the PI with Vero [3] was 2. Moreover, in the experiment on Vero [4], the “Maximal non-toxic dose 50” value came out at 4 µg/mL.
